Converted amounts (≈) assume the structure as drawn. The source made the active and inactive calls. No cut-off for these calls is given here.
Key:
[1] = Oral bioavailability in mouse at 30 mg/kg; assay type: ADME, organism-based; conditions: in vivo
How it was run: (§1)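 Mouse pharmacokinetics. Oral dosing at 5 or 30 mg/kg as a suspension in HPMC K100 0.5%/Tween 80 0.1% in pH 7 buffer. AUC is measured in blood. Bioavailability is taken against an iv dose of 1 mg/kg.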

[2] = target: AMP-activated protein kinase (AMPK) alpha-1/beta-1/gamma-1 (Homo sapiens) (UniProt P54619+Q9Y478+Q13131); assay: Activation of human recombinant AMPK alpha1beta1gamma1 by FRET assay; assay type: protein-complex assay
AMP-activated protein kinase (AMPK) alpha-1/beta-1/gamma-1 (Homo sapiens), sequence (P54619 whole entry): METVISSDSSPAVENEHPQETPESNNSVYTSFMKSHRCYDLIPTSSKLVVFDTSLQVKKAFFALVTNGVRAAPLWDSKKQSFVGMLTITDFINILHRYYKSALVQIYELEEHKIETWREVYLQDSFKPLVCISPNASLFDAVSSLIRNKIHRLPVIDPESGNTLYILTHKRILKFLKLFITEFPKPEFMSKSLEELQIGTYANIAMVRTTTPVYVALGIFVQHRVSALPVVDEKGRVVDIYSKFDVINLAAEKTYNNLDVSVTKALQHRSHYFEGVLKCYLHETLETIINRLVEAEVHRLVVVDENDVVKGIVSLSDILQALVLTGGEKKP
AMP-activated protein kinase (AMPK) alpha-1/beta-1/gamma-1 (Homo sapiens), sequence (Q13131 whole entry partner): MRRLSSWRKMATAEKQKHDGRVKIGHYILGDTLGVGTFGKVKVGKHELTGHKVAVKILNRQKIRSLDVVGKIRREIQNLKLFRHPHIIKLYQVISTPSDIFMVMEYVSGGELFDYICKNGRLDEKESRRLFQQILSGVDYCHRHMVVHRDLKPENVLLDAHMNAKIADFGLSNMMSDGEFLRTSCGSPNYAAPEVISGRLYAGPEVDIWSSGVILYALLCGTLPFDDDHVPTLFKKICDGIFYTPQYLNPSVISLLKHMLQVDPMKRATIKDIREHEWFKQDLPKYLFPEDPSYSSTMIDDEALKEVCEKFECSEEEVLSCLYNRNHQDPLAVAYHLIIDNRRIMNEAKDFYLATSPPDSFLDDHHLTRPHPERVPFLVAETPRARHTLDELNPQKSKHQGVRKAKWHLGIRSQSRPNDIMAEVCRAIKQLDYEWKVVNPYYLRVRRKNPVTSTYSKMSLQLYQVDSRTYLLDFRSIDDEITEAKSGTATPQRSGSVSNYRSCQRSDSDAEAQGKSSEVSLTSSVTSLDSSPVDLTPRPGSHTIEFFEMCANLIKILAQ
AMP-activated protein kinase (AMPK) alpha-1/beta-1/gamma-1 (Homo sapiens), sequence (Q9Y478 2-270 partner limits assumed): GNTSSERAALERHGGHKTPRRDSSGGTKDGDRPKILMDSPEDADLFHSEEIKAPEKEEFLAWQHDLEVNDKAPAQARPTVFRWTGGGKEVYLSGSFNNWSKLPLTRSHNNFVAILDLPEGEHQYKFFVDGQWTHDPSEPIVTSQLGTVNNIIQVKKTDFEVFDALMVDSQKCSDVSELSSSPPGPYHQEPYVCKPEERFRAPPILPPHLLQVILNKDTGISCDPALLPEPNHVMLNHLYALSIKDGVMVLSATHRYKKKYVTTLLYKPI
How it was run: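 Activation of the α1β1γ1 heterotrimer, reported as pEC200 = −log(concentration giving a 2-fold increase in AMPK activity). Values are means of at least 2 independent experiments.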

[3] = AUC in mouse at 30 mg/kg, po; assay type: ADME, organism-based, Plasma; design: dose 30 mg/kg, route oral; conditions: blood; how it was run: as §1
[4] = Clearance in mouse at 1 mg/kg, iv; assay type: ADME, organism-based; design: dose 1 mg/kg, route intravenous; conditions: in vivo
How it was run: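 Mouse iv pharmacokinetics. 1 mg/kg given as a solution in DMSO/hydroxypropyl-β-cyclodextrin 20% in pH 7 buffer (5:95). Blood clearance is determined.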

[5] = Permeability of the compound by PAMPA; assay type: ADME; conditions: read-out: permeability
How it was run: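 Passive permeability is measured by parallel artificial membrane permeability assay (PAMPA).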

[6] = Solubility of the compound; assay type: physicochemical
How it was run: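 Solubility is the soluble fraction of the oral formulation (HPMC K100 0.5%/Tween 80 0.1% in pH 7 buffer) made by ball milling from solid powder. The maximum is […].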

[7] = Plasma protein binding in mouse; assay type: ADME, cell-free; conditions: read-out: PPB (converted)
[8] = AUC in mouse at 5 mg/kg, po; assay type: ADME, organism-based, Plasma; design: dose 5 mg/kg, route oral; conditions: blood; how it was run: as §1
[9] = Oral bioavailability in mouse at 5 mg/kg; assay type: ADME, organism-based; conditions: in vivo; how it was run: as §1
[10] = Dissociation constant, pKa of the compound; assay type: physicochemical
[11] = test system: Mus musculus; assay: Antidiabetic activity in ob/ob mouse assessed as reduction in blood glucose level at 10 mg/kg, po bid for 5 days measured 12 hrs after last dose relative to control; assay type: functional; design: scale not given: the % may be the effect or the level left
How it was run: (§2)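 ob/ob mice are gavaged bid for 5 days at 10 or 30 mg/kg without P-gp inhibitor. Blood glucose is measured 12 h after the last gavage and compared with control.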

[12] = test system: Mus musculus; assay: Antidiabetic activity in ob/ob mouse assessed as reduction in blood glucose level at 30 mg/kg, po bid for 5 days measured 12 hrs after last dose relative to control; assay type: functional; design: scale not given: the % may be the effect or the level left; how it was run: as §2
[13] = test system: Blood; assay: Ratio of AUC in mouse blood in presence of P-gp inhibitor GF120918 to AUC in mouse blood at 30 mg/kg, po; assay type: ADME, organism-based; design: dose 30 mg/kg, route oral; conditions: in vivo
How it was run: (§3)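 Mice are dosed orally (5 or 30 mg/kg) as a suspension in HPMC K100 0.5%/Tween 80 0.1% in pH 7 buffer, alone or co-administered with the P-gp inhibitor GF120918 at 30 mg/kg. Mean blood AUC with the inhibitor is compared with AUC without it.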

[14] = target: AMPK alpha2/beta2/gamma1 (Homo sapiens) (UniProt P54646+O43741+P54619); assay: Activation of human recombinant AMPK alpha2beta2gamma1; assay type: protein-complex assay
AMPK alpha2/beta2/gamma1 (Homo sapiens), sequence (O43741 whole entry, looked up): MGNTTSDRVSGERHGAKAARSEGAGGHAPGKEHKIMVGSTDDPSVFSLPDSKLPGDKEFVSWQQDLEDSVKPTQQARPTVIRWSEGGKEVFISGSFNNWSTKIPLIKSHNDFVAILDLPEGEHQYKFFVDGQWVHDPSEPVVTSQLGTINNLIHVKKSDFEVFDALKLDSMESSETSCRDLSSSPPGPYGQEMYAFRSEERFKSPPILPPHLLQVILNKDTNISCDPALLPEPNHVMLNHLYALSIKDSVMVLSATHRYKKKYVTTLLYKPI
AMPK alpha2/beta2/gamma1 (Homo sapiens), sequence (P54619 whole entry, looked up): as the sequence (P54619 whole entry) above
AMPK alpha2/beta2/gamma1 (Homo sapiens), sequence (P54646 whole entry, looked up): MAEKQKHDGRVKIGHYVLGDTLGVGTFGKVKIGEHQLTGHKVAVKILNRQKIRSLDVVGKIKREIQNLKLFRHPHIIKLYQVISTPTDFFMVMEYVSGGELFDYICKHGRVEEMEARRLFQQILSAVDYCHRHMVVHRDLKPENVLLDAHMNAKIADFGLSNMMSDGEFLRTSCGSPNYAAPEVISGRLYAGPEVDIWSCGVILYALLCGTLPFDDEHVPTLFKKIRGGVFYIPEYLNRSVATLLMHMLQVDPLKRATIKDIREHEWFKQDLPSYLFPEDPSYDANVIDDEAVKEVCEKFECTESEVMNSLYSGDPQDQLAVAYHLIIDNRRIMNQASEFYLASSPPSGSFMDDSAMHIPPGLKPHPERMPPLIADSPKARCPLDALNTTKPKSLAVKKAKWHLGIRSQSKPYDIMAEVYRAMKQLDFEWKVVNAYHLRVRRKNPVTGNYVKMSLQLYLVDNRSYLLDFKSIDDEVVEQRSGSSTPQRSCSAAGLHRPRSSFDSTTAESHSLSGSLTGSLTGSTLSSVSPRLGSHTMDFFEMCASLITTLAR

[15] = target: AMPK alpha1/beta2/gamma1 (Homo sapiens) (UniProt O43741+P54619+Q13131); assay: Activation of human recombinant AMPK alpha1beta2gamma1; assay type: protein-complex assay
AMPK alpha1/beta2/gamma1 (Homo sapiens), sequence (O43741 whole entry, looked up): as the sequence (O43741 whole entry, looked up) above
AMPK alpha1/beta2/gamma1 (Homo sapiens), sequence (P54619 whole entry, looked up): as the sequence (P54619 whole entry) above
AMPK alpha1/beta2/gamma1 (Homo sapiens), sequence (Q13131 whole entry, looked up): as the sequence (Q13131 whole entry partner) above

[16] = target: AMPK alpha2/beta2/gamma3 (Homo sapiens) (UniProt P54646+O43741+Q9UGI9); assay: Activation of human recombinant AMPK alpha2beta2gamma3; assay type: protein-complex assay
AMPK alpha2/beta2/gamma3 (Homo sapiens), sequence (O43741 whole entry, looked up): as the sequence (O43741 whole entry, looked up) above
AMPK alpha2/beta2/gamma3 (Homo sapiens), sequence (P54646 whole entry, looked up): as the sequence (P54646 whole entry, looked up) above
AMPK alpha2/beta2/gamma3 (Homo sapiens), sequence (Q9UGI9 whole entry, looked up): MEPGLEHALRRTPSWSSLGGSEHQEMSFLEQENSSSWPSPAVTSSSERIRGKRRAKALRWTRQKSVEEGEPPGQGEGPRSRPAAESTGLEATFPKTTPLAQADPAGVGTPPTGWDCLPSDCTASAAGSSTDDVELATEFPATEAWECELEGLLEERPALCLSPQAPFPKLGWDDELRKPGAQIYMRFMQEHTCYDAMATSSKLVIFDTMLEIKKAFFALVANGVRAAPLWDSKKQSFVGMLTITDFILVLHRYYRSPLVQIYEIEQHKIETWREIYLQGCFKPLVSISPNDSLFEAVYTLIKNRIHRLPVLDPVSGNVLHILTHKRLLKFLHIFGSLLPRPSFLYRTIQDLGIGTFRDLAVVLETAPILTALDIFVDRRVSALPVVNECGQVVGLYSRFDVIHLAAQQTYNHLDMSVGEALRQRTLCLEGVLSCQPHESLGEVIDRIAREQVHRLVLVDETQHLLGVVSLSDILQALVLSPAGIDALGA

[17] = target: AMPK alpha2/beta1/gamma1 (Homo sapiens) (UniProt P54646+P54619+Q9Y478); assay: Activation of human recombinant AMPK alpha2beta1gamma1; assay type: protein-complex assay
AMPK alpha2/beta1/gamma1 (Homo sapiens), sequence (P54619 whole entry partner): as the sequence (P54619 whole entry) above
AMPK alpha2/beta1/gamma1 (Homo sapiens), sequence (P54646 whole entry): as the sequence (P54646 whole entry, looked up) above
AMPK alpha2/beta1/gamma1 (Homo sapiens), sequence (Q9Y478 2-270 partner limits assumed): as the sequence (Q9Y478 2-270 partner limits assumed) above

[18] = test system: Blood; assay: Ratio of AUC in mouse blood in presence of P-gp inhibitor GF120918 to AUC in mouse blood at 5 mg/kg, po; assay type: ADME, organism-based; design: dose 5 mg/kg, route oral; conditions: in vivo; how it was run: as §3
[19] = test system: Mus musculus; assay: Antidiabetic activity in ob/ob mouse assessed as reduction in blood glucose level at 100 mg/kg, po bid for 5 days in presence of P-gp inhibitor GF120918 relative to control; assay type: functional; design: scale not given: the % may be the effect or the level left
How it was run: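 ob/ob mice receive chronic oral treatment at 100 mg/kg co-administered with the P-gp inhibitor. The blood glucose reduction is assessed against control.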

[20] = target: AMPK alpha1/beta1/gamma3 (Homo sapiens) (UniProt Q9Y478+Q13131+Q9UGI9); assay: Activation of human recombinant AMPK alpha1beta1gamma3; assay type: protein-complex assay
AMPK alpha1/beta1/gamma3 (Homo sapiens), sequence (Q13131 whole entry partner): as the sequence (Q13131 whole entry partner) above
AMPK alpha1/beta1/gamma3 (Homo sapiens), sequence (Q9UGI9 whole entry partner): as the sequence (Q9UGI9 whole entry, looked up) above
AMPK alpha1/beta1/gamma3 (Homo sapiens), sequence (Q9Y478 2-270 limits assumed): as the sequence (Q9Y478 2-270 partner limits assumed) above

[21] = target: AMPK alpha1/beta1/gamma2 (Homo sapiens) (UniProt Q9UGJ0+Q9Y478+Q13131); assay: Activation of human recombinant AMPK alpha1beta1gamma2; assay type: protein-complex assay
AMPK alpha1/beta1/gamma2 (Homo sapiens), sequence (Q13131 whole entry partner): as the sequence (Q13131 whole entry partner) above
AMPK alpha1/beta1/gamma2 (Homo sapiens), sequence (Q9UGJ0 whole entry): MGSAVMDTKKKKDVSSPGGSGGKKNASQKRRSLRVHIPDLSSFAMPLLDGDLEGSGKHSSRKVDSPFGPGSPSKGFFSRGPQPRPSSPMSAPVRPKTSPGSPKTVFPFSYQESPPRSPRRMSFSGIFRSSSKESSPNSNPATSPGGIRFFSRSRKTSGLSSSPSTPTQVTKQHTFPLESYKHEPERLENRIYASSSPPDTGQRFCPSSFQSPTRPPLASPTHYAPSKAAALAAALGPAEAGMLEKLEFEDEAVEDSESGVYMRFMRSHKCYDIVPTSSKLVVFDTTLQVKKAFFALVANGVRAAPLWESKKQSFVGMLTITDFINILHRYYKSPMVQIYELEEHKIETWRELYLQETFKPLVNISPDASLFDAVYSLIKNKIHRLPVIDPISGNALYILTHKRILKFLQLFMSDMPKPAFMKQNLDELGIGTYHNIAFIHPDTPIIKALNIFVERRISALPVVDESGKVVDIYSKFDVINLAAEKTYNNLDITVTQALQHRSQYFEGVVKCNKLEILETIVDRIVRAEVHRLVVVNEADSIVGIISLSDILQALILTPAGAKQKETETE
AMPK alpha1/beta1/gamma2 (Homo sapiens), sequence (Q9Y478 2-270 partner limits assumed): as the sequence (Q9Y478 2-270 partner limits assumed) above

pEC200 [2] | clearance [4] | Papp [5] | solubility [6] | fraction unbound [7] | AUC [8] | bioavailability [9] | SMILES | further results
7.8 | 34 mL/min/kg |  |  |  |  |  | N#Cc1c(O)c2c(ccn2-c2ccc(-c3ccccc3O)cc2)[nH]c1=O | bioavailability [1]: 10%; AUC [3]: 1490 ng·h/mL
5.5 |  |  |  |  |  |  | COc1ccccc1-c1ccc(-n2ccc3[nH]c(=O)c(C#N)c(O)c32)cc1 | 
9.2 | 3 mL/min/kg | < 0.3 ×10⁻⁶ cm/s | 42.5 µg/mL (≈ 104 µM) | < 0.001 | 892 ng·h/mL | 3% | COc1cccc(-c2ccc(-n3c(Cl)cc4[nH]c(=O)c(C#N)c(O)c43)cc2)c1O | Activity [17]: Active; Activity [15]: Active; Ratio AUC [18]: 10; Activity [19]: 18%; pEC200 [16]: 7.3; Activity [20]: Active; Activity [21]: Active; pEC200 [14]: 7.3
8.5 | 24 mL/min/kg | < 0.3 ×10⁻⁶ cm/s | 500 µg/mL (≈ 1390 µM) | 0.013 | 80 ng·h/mL | 2% | N#Cc1c(O)c2c(-c3ccc(-c4ccccc4O)cc3)csc2[nH]c1=O | 

The remaining lines, values behind:

SMILES | pEC200 [2] | clearance [4] | Papp [5] | solubility [6] | fraction unbound [7] | AUC [8] | bioavailability [9] | further results
COc1ccc(-c2ccc(-n3ccc4[nH]c(=O)c(C#N)c(O)c43)cc2)cc1 | 6.8 |  | < 0.08 ×10⁻⁶ cm/s | 59 µg/mL (≈ 165 µM) |  |  |  | 
CCc1ccc(-n2c(Cl)cc3[nH]c(=O)c(-c4ccccc4)c(O)c32)cc1 | 6.3 | 12 mL/min/kg | 15 ×10⁻⁶ cm/s | 20 µg/mL (≈ 54.8 µM) | 0.002 | 3410 ng·h/mL | 50% | pKa [10]: 6
COc1cccc(-c2ccc(-n3c(Cl)cc4[nH]c(=O)c(-c5cccc(C(=O)O)c5)c(O)c43)cc2)c1O | 8.7 | 1 mL/min/kg | < 0.06 ×10⁻⁶ cm/s | 325 µg/mL (≈ 646 µM) | < 0.001 | 403 ng·h/mL | 0.5% | 
COc1cccc(-c2ccc(-n3c(Cl)cc4[nH]c(=O)c(-c5ccccc5)c(O)c43)cc2)c1O | 7.6 | 0.3 mL/min/kg | 11 ×10⁻⁶ cm/s | 25 µg/mL (≈ 54.5 µM) | < 0.001 | 41300 ng·h/mL | 15% | Activity [11]: 13%; Activity [12]: 17%; Ratio AUC [13]: 2; Activity [14]: Active
Cc1ccc(-c2ccc(-n3c(Cl)cc4[nH]c(=O)c(C#N)c(O)c43)cc2)cc1 | 7.5 | 0.7 mL/min/kg | 0.48 ×10⁻⁶ cm/s | 129 µg/mL (≈ 343 µM) | < 0.001 | 17000 ng·h/mL | 14% | pEC200 [15]: < 4.5; pEC200 [16]: 5.5; pEC200 [14]: 5.5
COc1cccc(-c2ccc(-n3ccc4[nH]c(=O)c(C#N)c(O)c43)cc2)c1 | 5.3 |  |  |  |  |  |  | 
N#Cc1c(O)c2c(cc(Cl)n2-c2ccc(-c3ccsc3)cc2)[nH]c1=O | 8.1 | 0.9 mL/min/kg | < 0.07 ×10⁻⁶ cm/s | 186 µg/mL (≈ 506 µM) | < 0.001 | 19500 ng·h/mL | 21% | Activity [19]: 17%; pKa [10]: < 2; Activity [14]: Active
COc1cccc(-c2ccc(-n3ccc4[nH]c(=O)c(C#N)c(O)c43)cc2)c1O | 8 | 2.4 mL/min/kg | < 0.04 ×10⁻⁶ cm/s | 500 µg/mL (≈ 1340 µM) | 0.007 | 70 ng·h/mL | < 1% | 
